In experiment [1] the target is O-acyltransferase (Oryctolagus cuniculus, UniProt G1SFD9). The experiment can be described thus: Inhibitory activity against Acyl coenzyme A:cholesterol acyltransferase 1 obtained from rabbit intestine microsomes. Put shortly:
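Enzyme source was small-intestinal mucosa microsomes from cholesterol-fed rabbits. The substrate was [1-¹⁴C]oleoyl-CoA.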

The subject of experiment [2] is Rattus norvegicus. The experiment can be described thus: Total cholesterol lowering activity tested by administered orally to cholesterol fed rats at dose 0.3(mg/kg) once a day for 3 days. Type of experiment: functional. Put shortly: (§1)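 Male Wistar rats received the compound orally once daily for 3 days. Each night they ate a diet with 2% cholesterol, 1% cholic acid, 20% casein, 45% sucrose, 12% coconut oil, 4% KC flock, 1% vitamin mix, 7% mineral mix and 8% dried fish powder. Serum total cholesterol was then measured. Activity is the observed reduction as a percentage of the control-minus-normal difference.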

Experiment [3] relates to Rattus norvegicus. The experiment can be described thus: Total cholesterol lowering activity tested by administered orally to rats at dose 1(mg/kg) once a day for 3 days. Type of experiment: functional. Summed up:
as §1

The species entered for experiment [4] is Rattus norvegicus. The experiment can be described thus: Inhibitory activity against foam cell formation (acetyl-LDL-induced cholesteryl ester accumulation) in rat peritoneal macrophages. The experiment is classed as functional. Put shortly:
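Peritoneal macrophages were prepared from rats. The IC₅₀ was determined for inhibition of acetyl-human-LDL-induced cellular cholesteryl ester accumulation.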

For experiment [5], the system named is Rattus norvegicus. The experiment can be described thus: Total cholesterol lowering activity tested by administered orally to cholesterol fed rats at dose 3(mg/kg) once a day for 3 days. The experiment is classed as functional. Summed up: as §1
For experiment [6], the system named is Rattus norvegicus. The experiment can be described thus: Total cholesterol lowering activity tested by administered orally to rats at dose 10(mg/kg) once a day for 3 days. The experiment is classed as functional. Summed up: as §1
In experiment [7] the target is Sterol O-acyltransferase 1 (Oryctolagus cuniculus). The experiment can be described thus: Inhibitory activity against Acyl coenzyme A:cholesterol acyltransferase 1 obtained from rabbit liver microsomes.
Experiment [8] has as its system Rattus norvegicus. The experiment can be described thus: Total cholesterol lowering activity tested by administered orally to rats at dose 3(mg/kg) once a day for 3 days. The experiment is classed as functional. Put shortly:
as §1

The molecule `CCCCCCCCCCCCC(C)(C)C(=O)Nc1c(C)cc(C)c2c1OC(C)(C)C2` displayed an IC50 in experiment [1] of 33 nM. `Cc1cc(C)c(NC(=O)c2ccc(OCCCCCCOc3ccc(Cl)cc3)cc2)c2c1CC(C)(C)O2` came in with an IC50 in experiment [1] of more than 200 nM.

On to `CCCCCCCCCCC(C)(C)C(=O)Nc1c(C)cc(C)c2c1OC(C)(C)C2`, for which the Change in experiment [2] is -44%; in experiment [3] it was -61%. The molecule also returned an IC50 in experiment [4] of 650 nM. As for `CCCCCCCCCCC(C)(C)C(=O)Nc1c(OC)cc(OC)cc1OC` [CL-976], the Change in experiment [5] was -50%. This molecule also gave an IC50 in experiment [4] of 3800 nM. Turning to `CCCOCCCCCCOc1ccc(C(=O)Nc2c(C)cc(C)c3c2OC(C)(C)C3)cc1`, in experiment [1], the IC50 was more than 200 nM.

In turn, `CCCCCCCCCCC(C)(C)C(=O)Nc1c(C)c([N+](=O)[O-])c(C)c2c1OC(C)(C)C2` yielded an IC50 in experiment [1] of 36 nM. `Cc1cc(C)c(NC(=O)C(C)(C)CCCCCOc2ccc(Cl)cc2)c2c1CC(C)(C)O2` yielded an IC50 in experiment [1] of 150 nM. The Change in experiment [3] is given as -64%. Take `Cc1cc(C)c(NC(=O)C(C)(C)CCCCCCOCC(C)C)c2c1CC(C)(C)O2`: the Change in experiment [6] is reported as -62%. `CCCCCCCCCCCCOc1ccc(C(=O)Nc2c(C)cc(C)c3c2OC(C)(C)C3)cc1` returned an IC50 in experiment [1] of 90 nM. Turning to `CCCCCCCCCCC(C)(C)C(=O)Nc1c(OC)ccc2c1OCCC2=O`, the Change in experiment [2] is recorded as -66%. For the same molecule, the IC50 in experiment [7] came out at 16 nM; in experiment [4], 160 nM. As for `Cc1cc(C)c(NC(=O)C(C)(C)CCCCc2ccccc2)c2c1CC(C)(C)O2`, the IC50 in experiment [1] was 210 nM. For the molecule `Cc1cc(C)c(NC(=O)C(C)(C)CCCCOc2ccc(Cl)cc2)c2c1CC(C)(C)O2`, in experiment [6], the Change is -61%. Also, the IC50 in experiment [1] is 330 nM.

In the case of `CCCCCCCCCCOc1ccc(C(=O)Nc2c(C)cc(C)c3c2OC(C)(C)C3)cc1`, in experiment [1], the IC50 was 30 nM. Further, the Change in experiment [8] was 0%. Regarding `CCCCCCCCCCC1(C(=O)Nc2c(C)cc(C)c3c2OC(C)(C)C3)CCCC1`, the IC50 in experiment [1] was 170 nM. In experiment [1], `Cc1cc(C)c(NC(=O)C(C)(C)CCCCCCN2CCCCC2)c2c1CC(C)(C)O2` registered a concentration for half-maximal inhibition (IC50) of more than 500 nM.

In experiment [1], `Cc1ccc(OCCCCCCC(C)(C)C(=O)Nc2c(C)cc(C)c3c2OC(C)(C)C3)cc1` displayed an IC50 of 50 nM. Same read-out and setting: then `CCCCCCCCC(C)(C)C(=O)Nc1c(C)cc(C)c2c1OC(C)(C)C2`, with 140 nM.

Turning to `CCCCCCCCCCC(C)(C)C(=O)Nc1c(C)c(N(C)C)c(C)c2c1OC(C)(C)C2`, the Change in experiment [2] was -71%; in experiment [3], -88%. Moreover, the IC50 in experiment [4] came to 30 nM.

For `CCCCCCCCCCCCCCCC(=O)Nc1cccc2c1OC(C)(C)C2`, half-maximal inhibition in experiment [1] (IC50) was put at 890 nM. For `CCCCCCCCCCC1(C(=O)Nc2c(C)ccc3c2OC(C)(C)C3)CCCC1`, the Change in experiment [6] is -52%. Further, half-maximal inhibition in experiment [1] (IC50) required 240 nM. With `CCCCCCCCOc1ccc(C(=O)Nc2c(C)cc(C)c3c2OC(C)(C)C3)cc1`, the IC50 in experiment [1] was more than 200 nM. Molecule `CCCCCCCCCCC1(C(=O)Nc2cccc3c2OC(C)(C)C3)CCCC1` showed an IC50 in experiment [1] of 500 nM. Still for that read-out and setting: in the case of `Cc1cc(C)c(NC(=O)C(C)(C)CCCOc2ccc(Cl)cc2)c2c1CC(C)(C)O2` it was 260 nM.

Molecule `CCCCCCCCCCCCCCCC(=O)Nc1c(C)cc(C)c2c1OC(C)(C)C2` gave an IC50 in experiment [1] of 26 nM.

As to `Cc1cc(C)c(NC(=O)C(C)(C)CCCCCOc2ccccc2)c2c1CC(C)(C)O2`, in experiment [1], 86 nM corresponded to half-maximal inhibition (IC50). With `Cc1cc(C)c(NC(=O)C(C)(C)CCCCCc2ccccc2)c2c1CC(C)(C)O2`, the Change in experiment [6] is listed as -66%. This molecule displayed an IC50 in experiment [1] of 120 nM. `Cc1cc(C)c(NC(=O)C(C)(C)CCCc2ccc(CC(C)C)cc2)c2c1CC(C)(C)O2`: inhibition in experiment [1] was half-maximal at 40 nM (IC50). Further, in experiment [8], the Change is -57%. For the molecule `Cc1cc(C)c(NC(=O)C(C)(C)CCCCCCOc2ccc(Cl)cc2)c2c1CC(C)(C)O2`, the Change is given as -64% in experiment [2] and -75% in experiment [3]. The IC50 was 76 nM in experiment [1] and 1500 nM in experiment [4]. `Cc1cc(C)c(NC(=O)C(C)(C)CCCCCCc2ccccc2)c2c1CC(C)(C)O2` displayed an IC50 in experiment [1] of 81 nM.

`Cc1cc(C)c(NC(=O)C(C)(C)CCCCOCc2ccccc2)c2c1CC(C)(C)O2`: the Change in experiment [6] was -50%. The molecule `CCCCCCCCCCC(C)(C)C(=O)Nc1c(C)c(N)c(C)c2c1OC(C)(C)C2` yielded an IC50 in experiment [1] of 59 nM.

(Values after ChEMBL document CHEMBL1129524, “Potent inhibitors of acyl-CoA:cholesterol acyltransferase. 2. Structure-activity relationships of novel N-(2,2-dimethyl-2,3-dihydrobenzofuran-7-yl)amides” (J Med Chem, 1996).)
